Assay results from the M2OR odorant receptor database.

Molecular target: T1, OR1A1 (Homo sapiens) (UniProt Q9P1Q5)
T1 sequence (whole entry): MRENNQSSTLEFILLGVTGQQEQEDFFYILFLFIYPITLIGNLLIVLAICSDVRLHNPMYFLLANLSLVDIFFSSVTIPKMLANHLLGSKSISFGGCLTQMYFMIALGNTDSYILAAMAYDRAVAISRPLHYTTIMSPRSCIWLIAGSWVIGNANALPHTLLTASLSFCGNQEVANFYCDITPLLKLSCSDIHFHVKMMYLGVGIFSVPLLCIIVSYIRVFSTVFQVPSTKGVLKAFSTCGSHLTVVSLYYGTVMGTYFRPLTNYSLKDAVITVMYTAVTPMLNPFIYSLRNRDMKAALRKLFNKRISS
Details: stereoisomer not certain
Summary of the method: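 Each entry records the cell line, G-protein, co-transfected protein and tags used. Methods varied with the source, often transient luciferase assays in mammalian cell lines. A receptor–molecule pair is called responsive (active) if the original authors judged its signal statistically different from baseline and non-responsive (inactive) otherwise.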

Odorant receptor agonist call, active:
CCCCC(=O)CC(C)=O
CC(=O)CC(=O)CC(C)C
CC(C)=CCCC(C)=CCO
CCCCCc1ccccn1
C=C(C)C1CC=C(C)C(O)C1 (configuration not stated)
CCC=CCCCCCC=O

Odorant receptor agonist call, inactive:
CCC(C)c1nccnc1OC (configuration not stated)
CC(C)=CCCC(C)CC(=O)O (configuration not stated)
CCCCCCCCC(=O)O
CCOC(C)=O
CCC=O
CCC(=O)C(C)=O
CCCCCOC(=O)CCCCC
CC(=O)CCc1ccc(O)cc1
Cc1c[nH]c2ccccc12
CCCC(S)CCO (configuration not stated)
CCCCC(=O)OCC
CC(C)=CCCC(C)=CCCC(C)=CCO
CCCCCCCCC1CCC(=O)O1 (configuration not stated)
CCCc1ccc(O)c(OC)c1
CCCCCCC=CC=O
CCC(C)C=O (configuration not stated)
CC1=CCC(C(C)(C)S)CC1 (configuration not stated)
CCCCS
CCC(S)C(C)=O (configuration not stated)
CCc1nccnc1CC
COc1ccc2ccc(=O)oc2c1
CC(C)=CC1CC(C)CCO1 (configuration not stated)
CCCCOC=O
CC=CC(=O)C(C)CC (configuration not stated)
CC(=O)C(C)O (configuration not stated)
COc1ccc(C)cc1O
CCCSSCCC
CCOC(=O)CCSC
CSSSC
CC(C)CC=O
CCCCC=CC=O
